Reference: ChEMBL document CHEMBL1132244, “Benzodiazepine receptor ligands. 4. Synthesis and pharmacological evaluation of 3-heteroaryl-8-chloropyrazolo[5,1-c][1,2,4] benzotriazine 5-oxides” (J Med Chem, 1999)

Tests used:
[1] = molecular target: GABA-A receptor; anion channel; assay: Displacement of [3H]Ro-151788 from GABA-A benzodiazepine receptor of bovine brain membranes; assay type: cell membranes, Bos taurus
How it was run: (§1)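 Washed bovine cerebral cortex membranes, with endogenous GABA removed by Triton X-100/37 °C washes, incubated with ~0.2 nM [3H]Ro15-1788 (Kd 0.60 nM) in 50 mM Tris-citrate pH 7.4 for 90 min at 0 °C, then filtered. Nonspecific binding defined with 10 μM diazepam. Screening at 10 μM; Ki from IC50 by Cheng–Prusoff; five determinations, mean ± SEM.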

[2] = molecular target: T1, GABA-A receptor; anion channel (Bos taurus) (UniProt P10063+P08220+P20237+P08219+P10064+P22300); assay: Percentage inhibition of [3H]Ro-151788 binding to GABA-A benzodiazepine receptor in bovine brain membrane at 10 uM; assay type: cell membranes; how it was run: as §1
Mus musculus [3] = assay: (§2) Anticonvulsant activity against MES-induced hindlimb extension at 10 mg/kg dose; assay type: functional
Mus musculus [4] = assay: (§3) Anticonvulsant activity against MES-induced hindlimb extension at 100 mg/kg dose; assay type: functional
Mus musculus [5] = assay: (§4) Anticonvulsant activity against MES-induced hindlimb extension at 30 mg/kg dose; assay type: functional
Mus musculus [6] = assay: Antianxiety activity was measured based on light/dark box thus calculated no of crosses of mice at 100 mg/kg dose; assay type: functional
How it was run: (§5)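 Male Swiss-Webster mice, 22–26 g, dosed orally with drug or 1% CMC vehicle (10 mL/kg), placed 30 min later in the centre of the lit side of a two-compartment light/dark box (60-W bulb 400 mm above the white floor). Time in the lit side and number of crossings counted over 5 min. Student's t-test.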

Mus musculus [7] = assay: Antianxiety activity was measured based on light/dark box thus calculated no of crosses of mice at 30 mg/kg dose; assay type: functional; how it was run: as §5
Mus musculus [8] = assay: as §2; assay type: ADME, organism-based; parameters: dose 10 mg/kg; settings: in vivo
How it was run: (§6)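 Male Swiss-Webster mice (22–26 g) received drug in 1% CMC (10 mL/kg) 30 min before maximal electroshock through transcorneal electrodes (40 mA, 50 Hz, 0.2 s). The end point was tonic hindlimb extension, and lethality was also noted. The incidence of non-convulsing mice was analysed by χ² test.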

Mus musculus [9] = assay: as §3; assay type: organism-based; parameters: dose 100 mg/kg; settings: in vivo; how it was run: as §6
Mus musculus [10] = assay: Muscle relaxant effect measured by rotarod test at 10 mg/Kg dose in mice; assay type: functional
How it was run: (§7)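 Motor coordination on the rota rod in male Swiss-Webster mice (22–26 g) after oral dosing in 1% CMC (10 mL/kg), tested 30 min post-dose. Student's t-test.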

Mus musculus [11] = assay: Muscle relaxant effect measured by rotarod test at 100 mg/Kg dose in mice; assay type: functional; how it was run: as §7
Mus musculus [12] = assay: as §4; assay type: ADME, organism-based; parameters: dose 30 mg/kg; settings: in vivo; how it was run: as §6
Mus musculus [13] = assay: Muscle relaxant effect measured by rotarod test at 30 mg/Kg dose in mice; assay type: functional; how it was run: as §7
Mus musculus [14] = assay: Antianxiety activity was measured based on light/dark box thus calculated % time in light of mice at 100 mg/kg dose; assay type: functional; how it was run: as §5
Mus musculus [15] = assay: Anticonvulsant activity against PTZ induced atacks at 100 mg/kg dose; assay type: functional
Mus musculus [16] = assay: Anticonvulsant activity against PTZ induced attacks at 10 mg/kg dose; assay type: functional
[17] = molecular target: T1, GABA-A receptor; anion channel (Bos taurus); assay: The GABA ratio (GR) = IC50 compound + 10 uM GABA, performed in five independent experiments was calculated for the compound.; assay type: protein-complex assay
How it was run: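 [3H]Ro15-1788 displacement from GABA-depleted bovine cortex membranes (0.2 nM ligand, 90 min, 0 °C, Tris-citrate pH 7.4). IC50 measured without and with 10 μM GABA and the ratio taken; five independent experiments.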

Mus musculus [18] = assay: Antianxiety activity was measured based on light/dark box thus calculated % time in light of mice at 10 mg/kg dose; assay type: functional; how it was run: as §5
Mus musculus [19] = assay: Antianxiety activity was measured based on light/dark box thus calculated % time in light of mice at 30 mg/kg dose; assay type: functional; how it was run: as §5
Mus musculus [20] = assay: Anticonvulsant activity against PTZ induced atacks at 30 mg/kg dose; assay type: functional
Mus musculus [21] = assay: Antianxiety activity was measured based on light/dark box thus calculated no of crosses of mice at 10 mg/kg dose; assay type: functional; how it was run: as §5
Mus musculus [22] = assay: Antianxiolytic activity in mice as no of crosses on light/dark box at 100 mg/kg 13c and 1 mg/kg Diazepam; assay type: functional
Mus musculus [23] = assay: Muscle relaxant effect in rotarod test at 100 mg/kg 13c and 0.3 mg/kg Diazepam; assay type: functional
Mus musculus [24] = assay: Muscle relaxant effect in rotarod test at 100 mg/kg 13c and 1 mg/kg Diazepam; assay type: functional
Mus musculus [25] = assay: Antianxiolytic activity in mice as percent time in light of light/dark box at 100 mg/kg 13c and 1 mg/kg Diazepam; assay type: functional
Mus musculus [26] = assay: Anticonvulsant activity against PTZ induced seizures in mice at 100 mg/kg dose with 0.3 mg/kg Diazepam; assay type: functional
Mus musculus [27] = assay: Anticonvulsant activity against PTZ induced seizures at 100 mg/kg dose with 1 mg/kg Diazepam; assay type: functional
[28] = molecular target: T1, GABA-A receptor; anion channel (Bos taurus); assay: Percentage inhibition of [3H]Ro-151788 binding to GABA-A central benzodiazepine receptor in bovine brain membrane at 10 uM; assay type: cell membranes; how it was run: as §1
Mus musculus [29] = assay: Muscle relaxant effect measured by rotarod test at 300 mg/Kg dose in mice; assay type: functional; how it was run: as §7

[O-][n+]1nc2c(-c3ccsc3)cnn2c2cc(Cl)ccc21
Ki [1]: 36.3 nM | inhibition [2]: 100% | Extension (Mus musculus [3]): 14.3% | Extension (Mus musculus [4]): 27.3% | Extension (Mus musculus [5]): 33.3% | No. of crosses (Mus musculus [6]): 15.3 | No. of crosses (Mus musculus [7]): 19 | Lethality (Mus musculus [8]): 28.6% | Lethality (Mus musculus [9]): 18.2% | No. of falls (Mus musculus [10]): 0.43 | No. of falls (Mus musculus [11]): 0.15 | Lethality (Mus musculus [12]): 22.2% | No. of falls (Mus musculus [13]): 0.08 | Time in flight (Mus musculus [14]): 107.4% | Atttacks (Mus musculus [15]): 46.1% | Atttacks (Mus musculus [16]): 18.2% | GR [17]: 1.23 | Time in flight (Mus musculus [18]): 94.2% | Time in flight (Mus musculus [19]): 104.3% | Atttacks (Mus musculus [20]): 61.5% | No. of crosses (Mus musculus [21]): 16.3

O=C(N/C=N/O)c1cnn2c1n[n+]([O-])c1ccc(Cl)cc12
inhibition [2]: 0%

[O-][n+]1nc2c(-n3cccc3)cnn2c2cc(Cl)ccc21
Ki [1]: 61.5 nM | inhibition [2]: 87.5% | GR [17]: 1.24

CN1C(=O)CN=C(c2ccccc2)c2cc(Cl)ccc21.[O-][n+]1nc2c(-c3cccs3)cnn2c2cc(Cl)ccc21
No. of crosses (Mus musculus [22]): 26.6 | No. of falls (Mus musculus [23]): 0.5 | No. of falls (Mus musculus [24]): 0.17 | Time in flight (Mus musculus [25]): 130.9% | Atttacks (Mus musculus [26]): 50% | Atttacks (Mus musculus [27]): 100%

CC(C)(C)OC(=O)Nc1cnn2c1n[n+]([O-])c1ccc(Cl)cc12
inhibition [2]: 0%

Nc1cnn2c1n[n+]([O-])c1ccc(Cl)cc12
inhibition [2]: 33.9%

Clc1ccc2nnc3c(-c4cccs4)cnn3c2c1
inhibition [28]: 66%

CN1C(=O)CN=C(c2ccccc2)c2cc(Cl)ccc21
GR [17]: 1.5

[O-][n+]1nc2c(-c3nc[nH]n3)cnn2c2cc(Cl)ccc21
inhibition [2]: 44.4%

CCOC(=O)c1cnn2c1n[n+]([O-])c1ccc(Cl)cc12
Ki [1]: 35 nM | inhibition [2]: 99.8% | Extension (Mus musculus [4]): 0% | Extension (Mus musculus [5]): 0% | No. of crosses (Mus musculus [6]): 15.2 | No. of crosses (Mus musculus [7]): 19.1 | Lethality (Mus musculus [9]): 0% | No. of falls (Mus musculus [11]): 0.5 | Lethality (Mus musculus [12]): 22.2% | No. of falls (Mus musculus [29]): 0.33 | Time in flight (Mus musculus [14]): 124.6% | Atttacks (Mus musculus [15]): 28.1% | GR [17]: 1.91 | Time in flight (Mus musculus [19]): 106.2% | Atttacks (Mus musculus [20]): 15%

Cc1n[nH]c(-c2cnn3c2n[n+]([O-])c2ccc(Cl)cc23)n1
inhibition [2]: 15.2%
